Experimental data from ChEMBL document CHEMBL4732082, “Development of novel benzimidazole-derived neddylation inhibitors for suppressing tumor growth invitro and invivo” (Eur J Med Chem, 2021).
The source made the active and inactive calls. The rule behind the calls is not given here.

How the values were obtained:
A549 [1] = experiment: Induction of apoptosis in human A549 cells assessed as necrotic cells at 10 uM after 48 hrs by Annexin V-FITC/PI double staining based flow cytometric analysis (reference value: 1.57%); format: functional
A549 [2] = experiment: Antiproliferative activity against human A549 cells incubated for 48 hrs by CCK-8 assay; format: functional, cell-based; conditions: A549, 48 h
In short: (§1)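 Cells from ATCC, passaged six times, grown in DMEM with 10% FBS and penicillin/streptomycin at 37 °C under 5% CO2. Seeded at 2500 cells/well, cultured overnight, treated 48 h, viability read by CCK-8. Run in triplicate; values are the mean of three experiments.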

A549 [3] = experiment: Induction of apoptosis in human A549 cells assessed as live cells at 40 uM after 48 hrs by Annexin V-FITC/PI double staining based flow cytometric analysis (reference value: 91.8%); format: functional
[4] = Cytotoxicity against human […] cells incubated for 48 hrs by CCK-8 assay; format: cell-based; in short: as §1
[5] = target: T1, NEDD8-activating enzyme E1 regulatory subunit (Homo sapiens) (UniProt Q13564); experiment: Inhibition of NAE-mediated neddylation in human A549 cells assessed as suppression of cullin4a-Nedd8 adduct formation at 12.5 to 25 uM measured after 6 to 12 hrs by Western blot analysis; format: cell-based; conditions: dose 12.5-25 µM, time 6-12 hrs
T1 sequence (whole entry): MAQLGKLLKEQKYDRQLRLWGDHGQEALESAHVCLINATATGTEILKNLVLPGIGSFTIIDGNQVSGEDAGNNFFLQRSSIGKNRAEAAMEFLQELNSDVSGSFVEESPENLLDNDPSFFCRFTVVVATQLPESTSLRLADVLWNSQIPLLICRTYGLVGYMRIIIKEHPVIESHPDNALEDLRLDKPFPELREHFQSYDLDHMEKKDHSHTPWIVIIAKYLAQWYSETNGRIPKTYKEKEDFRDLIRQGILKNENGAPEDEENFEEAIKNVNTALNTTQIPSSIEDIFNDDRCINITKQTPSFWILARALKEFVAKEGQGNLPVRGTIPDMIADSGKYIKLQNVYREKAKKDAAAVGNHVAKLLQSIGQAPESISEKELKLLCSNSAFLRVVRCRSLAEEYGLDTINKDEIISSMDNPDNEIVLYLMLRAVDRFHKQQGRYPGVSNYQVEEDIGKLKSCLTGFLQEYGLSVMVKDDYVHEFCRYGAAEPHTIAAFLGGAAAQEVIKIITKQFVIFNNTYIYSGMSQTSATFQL
In short: (§2)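 A549 cells were treated 6 or 12 h with graded concentrations (4.5–75 μM) against a 0.1% DMSO control. Cells were washed in cold PBS, lysed in RIPA on ice and cleared by centrifugation, and protein was normalized. Cullin-Nedd8 was resolved on non-reducing SDS-PAGE and Wee1/p27 under reducing conditions, then detected by Western blot.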

A549 [6] = experiment: Induction of apoptosis in human A549 cells assessed as late apoptotic cells at 20 uM after 48 hrs by Annexin V-FITC/PI double staining based flow cytometric analysis (reference value: 4.62%); format: functional
[7] = target: T1, NEDD8-activating enzyme E1 regulatory subunit (Homo sapiens); experiment: Inhibition of NAE-mediated neddylation in human A549 cells assessed as suppression of cullin2-Nedd8 adduct formation at 12.5 to 25 uM measured after 6 to 12 hrs by Western blot analysis; format: cell-based; conditions: dose 12.5-25 µM, time 6-12 hrs; in short: as §2
A549 [8] = experiment: Antitumor activity against human A549 cells xenografted in nude mouse assessed as decrease in tumor weight at 30 mg/kg, ip qd for 5 days on and 2 days off dosing and measured after 24 days post-treatment; format: functional, organism-based; conditions: time 24.0 day
In short: (§3)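 Female nude mice were inoculated subcutaneously with 2×10^6 A549 cells in 0.1 mL PBS. At tumor volume 70–100 mm³, mice were randomized into 5 groups of 6. Dosing was ip or oral gavage, once daily on a 5-days-on/2-days-off schedule, with 10% 2-hydroxypropyl-β-cyclodextrin/water as vehicle control. Body weight and tumor volume were measured every two days; tumors were weighed at sacrifice. Significance by two-tailed Student's t-test.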

[9] = Toxicity in nude mouse assessed as effect on body weight at 30 mg/kg, qd after 24 days; format: organism-based; conditions: in vivo, 576 h, time 24 day; in short: as §3
A549 [10] = experiment: Antitumor activity against human A549 cells xenografted in nude mouse assessed as inhibition of tumor growth at 60 mg/kg, po qd for 5 days on and 2 days off dosing and measured after 24 days post-treatment; format: functional, organism-based; conditions: time 24.0 day; in short: as §3
A549 [11] = experiment: Antiproliferative activity against human A549 cells assessed as inhibition of cell proliferation at 100 uM incubated for 48 hrs by CCK-8 assay relative to control; format: functional; parameters: scale not given: the % may be the effect or the level left; in short: as §1
A549 [12] = experiment: Induction of apoptosis in human A549 cells assessed as early apoptotic cells at 40 uM after 48 hrs by Annexin V-FITC/PI double staining based flow cytometric analysis (reference value: 2.04%); format: functional
[13] = target: T1, NEDD8-activating enzyme E1 regulatory subunit (Homo sapiens); experiment: Inhibition of NAE-mediated neddylation in human A549 cells assessed as suppression of cullin5-Nedd8 adduct formation at 12.5 to 25 uM measured after 6 to 12 hrs by Western blot analysis; format: cell-based; conditions: dose 12.5-25 µM, time 6-12 hrs; in short: as §2
A549 [14] = experiment: Induction of p27 accumulation in human A549 cells at 50 uM incubated for 6 to 12 hrs by Western blot analysis; format: functional, cell-based; conditions: time 6-12 hrs; in short: as §2
A549 [15] = experiment: Induction of apoptosis in human A549 cells assessed as necrotic cells at 40 uM after 48 hrs by Annexin V-FITC/PI double staining based flow cytometric analysis (reference value: 1.57%); format: functional
A549 [16] = experiment: Induction of apoptosis in human A549 cells assessed as live cells at 10 uM after 48 hrs by Annexin V-FITC/PI double staining based flow cytometric analysis (reference value: 91.8%); format: functional
NCI-H1299 = experiment: Antiproliferative activity against human H1299 cells incubated for 48 hrs by CCK-8 assay; format: functional, cell-based; conditions: NCI-H1299, 48 h; in short: as §1
[17] = target: T2, NEDD8-activating enzyme E1 catalytic subunit (Homo sapiens, UniProt Q8TBC4); experiment: Inhibition of NAE (unknown origin)-mediated neddylation assessed as suppression of cullin1-Nedd8 adduct formation preincubated for 10 mins followed by ATP addition and measured after 30 mins by immunoblot analysis
T2 sequence (Q8TBC4 whole entry): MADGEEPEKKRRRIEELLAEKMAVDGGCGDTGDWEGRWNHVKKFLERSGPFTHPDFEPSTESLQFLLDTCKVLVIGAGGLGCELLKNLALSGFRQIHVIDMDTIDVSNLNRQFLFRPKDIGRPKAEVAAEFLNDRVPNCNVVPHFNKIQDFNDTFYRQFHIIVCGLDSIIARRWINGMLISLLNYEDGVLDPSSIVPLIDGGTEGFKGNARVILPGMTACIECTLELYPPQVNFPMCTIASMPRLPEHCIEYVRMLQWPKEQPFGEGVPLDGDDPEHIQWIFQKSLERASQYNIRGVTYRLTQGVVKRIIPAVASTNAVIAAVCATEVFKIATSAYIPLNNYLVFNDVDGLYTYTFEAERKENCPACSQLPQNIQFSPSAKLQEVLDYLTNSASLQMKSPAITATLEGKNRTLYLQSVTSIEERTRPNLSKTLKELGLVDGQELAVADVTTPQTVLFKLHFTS

[18] = target: T1, NEDD8-activating enzyme E1 regulatory subunit (Homo sapiens); experiment: Inhibition of NAE (unknown origin)-mediated neddylation assessed as suppression of cullin1-Nedd8 adduct formation at 25 uM preincubated for 10 mins followed by ATP addition and measured after 30 mins by immunoblot analysis relative to control; conditions: time 40.0 min

With `CCOc1nc2cccc(C(=O)NCCc3ccc(Cl)cc3Cl)c2n1Cc1ccc(-c2ccccc2-c2nnn[nH]2)cc1` the Activity (A549 [1]) was 1.57%, the IC50 (A549 [2]) was 20.4 µM and the Activity (A549 [3]) was 63.2%. The IC50 [4] was 76.1 µM, the inhibition [5] was “Active” and the Activity (A549 [6]) was 7.03%. For the same compound, the inhibition [7] was “Active”, the Activity (A549 [8]) was “Active” and the Activity [9] was “Non-Toxic”. For the same compound, the Activity (A549 [10]) was “Active”, the Activity (A549 [11]) was 83.9% and the Activity (A549 [12]) was 32.1%. The inhibition [13] was “Active”, the Activity (A549 [14]) was “Active” and the Activity (A549 [15]) was 1.02%. The Activity (A549 [16]) was 91.8%, the IC50 (NCI-H1299) was 21.8 µM and the IC50 [17] was 5.51 µM. It also gave an inhibition [18] of 86.4%.
